Reference: PubChem BioAssay AID588798 (Johns Hopkins Ion Channel Center, 2011)
The source made the active and inactive calls.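 Rule for the calls: active = peak inhibition of the KCNQ2 potassium channel above 30% at some tested dose, plus a fitted dose response curve; inactive = no inhibition at any dose, or no curve.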

Each compound was assayed against Potassium voltage-gated channel subfamily KQT member 2 (Rattus norvegicus) (UniProt O88943) (assay: KCNQ2 potassium flux blockade – cell-based, FluxOR thallium flux, CRC set 3, selectivity assay for KCNK9 inhibitor project, SAR follow-up (AID 588798)). Conditions: KCNQ2-expressing cells, FluxOR thallium flux fluorescence.
Sequence of Potassium voltage-gated channel subfamily KQT member 2 (Rattus norvegicus) (O88943 whole entry, looked up): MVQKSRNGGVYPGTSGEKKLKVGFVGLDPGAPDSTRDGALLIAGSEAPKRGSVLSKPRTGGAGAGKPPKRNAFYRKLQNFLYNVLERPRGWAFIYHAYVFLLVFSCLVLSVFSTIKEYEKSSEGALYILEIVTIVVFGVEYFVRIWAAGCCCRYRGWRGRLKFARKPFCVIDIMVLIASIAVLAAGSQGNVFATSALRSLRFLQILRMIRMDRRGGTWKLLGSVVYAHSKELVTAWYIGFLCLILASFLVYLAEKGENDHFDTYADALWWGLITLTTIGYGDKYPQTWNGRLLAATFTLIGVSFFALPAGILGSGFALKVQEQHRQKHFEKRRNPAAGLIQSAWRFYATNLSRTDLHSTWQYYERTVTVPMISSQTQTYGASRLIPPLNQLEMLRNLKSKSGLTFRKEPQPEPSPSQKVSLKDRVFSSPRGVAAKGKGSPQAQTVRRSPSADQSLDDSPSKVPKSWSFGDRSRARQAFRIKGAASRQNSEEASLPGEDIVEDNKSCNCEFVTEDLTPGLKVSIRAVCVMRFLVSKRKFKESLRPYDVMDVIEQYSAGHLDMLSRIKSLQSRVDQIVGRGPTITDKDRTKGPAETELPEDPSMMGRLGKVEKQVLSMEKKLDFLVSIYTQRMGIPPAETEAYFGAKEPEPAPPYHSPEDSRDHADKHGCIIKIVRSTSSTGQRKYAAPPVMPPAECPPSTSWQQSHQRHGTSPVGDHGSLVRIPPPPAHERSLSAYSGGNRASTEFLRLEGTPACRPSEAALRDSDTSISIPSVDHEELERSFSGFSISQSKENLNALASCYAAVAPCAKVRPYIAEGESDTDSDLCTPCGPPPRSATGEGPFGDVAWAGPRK
How it was run: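 test system = CHO cells expressing rat KCNQ2 potassium channel | compound dosing = concentration-response series | incubation = dye loading 90 min, compound pre-incubation 20 min, both room temperature | technique = FluxOR thallium-sensitive dye, kinetic fluorescence reading | read-out = normalised fluorescence change ratio and IC50 | repeats = duplicate or more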
Work on `CC(C1CC2CCC1C2)n1c(SCc2ccccc2)nnc1-c1ccco1` (stereo not drawn) yielded an IC50 of 18 µM.

Same assay, conditions: KCNQ2-expressing cells, FluxOR thallium flux fluorescence; at 30 µM (top of the series)
`CC(C)Oc1ccccc1C(=O)Nc1cccc(NC(=O)c2ccccc2OC(F)(F)F)c1` was tested, and the “thallium flux ratio, lower = inhibition” value was “inactive”.
For `CC(C1C2CCC1CC2)n1c(-c2ccco2)n[nH]c1=S` (stereo not drawn), the “thallium flux ratio, lower = inhibition” value was “inactive”.
With `S=c1[nH]nc(-c2ccco2)n1C1CC2CCC1C2` (stereo not drawn) the “thallium flux ratio, lower = inhibition” value was “inactive”.
With `COc1ccccc1C(=O)Nc1cc(NC(=O)c2ccccc2C(C)C)ccc1F` the “thallium flux ratio, lower = inhibition” value was “inactive”.
`CC(C1CCCCC1)n1c(-c2ccco2)n[nH]c1=S` (stereo not drawn) was tested, and the “thallium flux ratio, lower = inhibition” value was “inactive”.
With `CC(C1CC2CCC1C2)n1c(-c2ccccn2)n[nH]c1=S` (stereo not drawn) the “thallium flux ratio, lower = inhibition” value was “inactive”.
In the case of `CC(C1CC2CCC1C2)n1c(SC(F)F)nnc1-c1ccco1` (stereo not drawn), the “thallium flux ratio, lower = inhibition” value is reported as “inactive”.
In the case of `CC(C1CC2CCC1C2)n1c(-c2ccco2)n[nH]c1=S` (stereo not drawn), the “thallium flux ratio, lower = inhibition” value is reported as “inactive”.
For `CC(NC(=O)c1ccco1)C1CC2CCC1C2` (stereo not drawn), the “thallium flux ratio, lower = inhibition” value was “inactive”.
In the case of `CC(C1CC2CCC1C2)n1c(-c2cccn2C)n[nH]c1=S` (stereo not drawn), the “thallium flux ratio, lower = inhibition” value is reported as “inactive”.
For `CC(C1CC2CCC1C2)n1c(-c2cccnc2)n[nH]c1=S` (stereo not drawn), the “thallium flux ratio, lower = inhibition” value was “inactive”.
`CSc1nnc(-c2ccco2)n1C(C)C1CC2CCC1C2` (stereo not drawn) was tested, and the “thallium flux ratio, lower = inhibition” value was “inactive”.
`CC(C1CC2CCC1C2)n1c(-c2cccs2)n[nH]c1=S` (stereo not drawn) was tested, and the “thallium flux ratio, lower = inhibition” value was “inactive”.
In the case of `CC(C1CC2CCC1C2)n1c(-c2cccc(N(C)C)c2)n[nH]c1=S` (stereo not drawn), the “thallium flux ratio, lower = inhibition” value is reported as “inactive”.
In the case of `COc1ccc(C(=O)CSc2nnc(-c3ccco3)n2C(C)C2CC3CCC2C3)cc1` (stereo not drawn), the “thallium flux ratio, lower = inhibition” value is reported as “inactive”.
With `S=c1[nH]nc(-c2ccco2)n1CC1CC2CCC1C2` (stereo not drawn) the “thallium flux ratio, lower = inhibition” value was “inactive”.
For `CC(C1CC2CCC1C2)n1c(-c2ccncc2)n[nH]c1=S` (stereo not drawn), the “thallium flux ratio, lower = inhibition” value was “inactive”.
`CC(C1CC2CCC1C2)n1cnnc1-c1ccco1` (stereo not drawn) was tested, and the “thallium flux ratio, lower = inhibition” value was “inactive”.
For `COc1cc(OC)cc(-c2n[nH]c(=S)n2C(C)C2CC3CCC2C3)c1` (stereo not drawn), the “thallium flux ratio, lower = inhibition” value was “inactive”.
In the case of `CC(CC1CC2CCC1C2)n1c(-c2ccco2)n[nH]c1=S` (stereo not drawn), the “thallium flux ratio, lower = inhibition” value is reported as “inactive”.
For `COc1cccc(-c2nnc(S(C)(=O)=O)n2C(C)C2CC3CCC2C3)c1` (stereo not drawn), the “thallium flux ratio, lower = inhibition” value was “inactive”.
For `COc1ccccc1C(=O)Nc1cccc(NC(=O)c2cccc3ccccc23)c1`, the “thallium flux ratio, lower = inhibition” value was “inactive”.
`COc1cccc(Cc2n[nH]c(=S)n2C(C)C2CC3CCC2C3)c1` (stereo not drawn) was tested, and the “thallium flux ratio, lower = inhibition” value was “inactive”.
With `COc1cccc(-c2n[nH]c(=S)n2C(C)C2CC3CCC2C3)c1OC` (stereo not drawn) the “thallium flux ratio, lower = inhibition” value was “inactive”.
For `CC(C1CC2CCC1C2)n1c(-c2ccccc2F)n[nH]c1=S` (stereo not drawn), the “thallium flux ratio, lower = inhibition” value was “inactive”.
In the case of `CC(C1CC2CCC1C2)n1c(-c2ccco2)nnc1C(F)(F)F` (stereo not drawn), the “thallium flux ratio, lower = inhibition” value is reported as “inactive”.
In the case of `CC(CCC1CCCC1)n1c(-c2ccco2)n[nH]c1=S` (stereo not drawn), the “thallium flux ratio, lower = inhibition” value is reported as “inactive”.
In the case of `CC(C1CC2CCC1C2)n1c(-c2ccc(N(C)C)cc2)n[nH]c1=S` (stereo not drawn), the “thallium flux ratio, lower = inhibition” value is reported as “inactive”.
With `CC(c1cccc2ccccc12)n1c(-c2ccco2)n[nH]c1=S` (stereo not drawn) the “thallium flux ratio, lower = inhibition” value was “inactive”.
`CC(C)c1ccccc1C(=O)Nc1cccc(NC(=O)c2ccccc2OC(F)(F)F)c1` was tested, and the “thallium flux ratio, lower = inhibition” value was “inactive”.
`CC(C1CC2CCC1C2)n1c(SCC(=O)c2ccc(Cl)c(Cl)c2)nnc1-c1ccco1` (stereo not drawn) was tested, and the “thallium flux ratio, lower = inhibition” value was “inactive”.
`COc1ccc(C(=O)CSc2nnc(-c3ccco3)n2C(C)C2CC3CCC2C3)cc1OC` (stereo not drawn) was tested, and the “thallium flux ratio, lower = inhibition” value was “inactive”.
With `CC(C1CC2CCC1C2)n1c(SCC(=O)c2ccc3c(c2)OCO3)nnc1-c1ccco1` (stereo not drawn) the “thallium flux ratio, lower = inhibition” value was “inactive”.
With `CC(C1CC2CCC1C2)N(C)C(=O)c1ccco1` (stereo not drawn) the “thallium flux ratio, lower = inhibition” value was “inactive”.
In the case of `COc1ccc(CCSc2nnc(-c3ccco3)n2C(C)C2CC3CCC2C3)cc1OC` (stereo not drawn), the “thallium flux ratio, lower = inhibition” value is reported as “inactive”.
In the case of `COc1cccc(C(=O)CSc2nnc(-c3ccco3)n2C(C)C2CC3CCC2C3)c1` (stereo not drawn), the “thallium flux ratio, lower = inhibition” value is reported as “inactive”.
With `C[C@@H](C1CCCCC1)n1c(-c2ccco2)n[nH]c1=S` the “thallium flux ratio, lower = inhibition” value was “inactive”.
For `CC(C1CC2CCC1C2)n1c(SCC(=O)c2ccccc2)nnc1-c1ccco1` (stereo not drawn), the “thallium flux ratio, lower = inhibition” value was “inactive”.
For `CC(C1CC2CCC1C2)n1c(SCC#N)nnc1-c1cccs1` (stereo not drawn), the “thallium flux ratio, lower = inhibition” value was “inactive”.
For `C[C@H](C1CCCCC1)n1c(-c2ccco2)n[nH]c1=S`, the “thallium flux ratio, lower = inhibition” value was “inactive”.
In the case of `CC(C1CC2CCC1C2)n1c(-c2ccco2)n[nH]c1=O` (stereo not drawn), the “thallium flux ratio, lower = inhibition” value is reported as “inactive”.
For `CC(C1CC2CCC1C2)n1c(-c2cccc(F)c2)n[nH]c1=S` (stereo not drawn), the “thallium flux ratio, lower = inhibition” value was “inactive”.
